Assay results reported in ChEMBL document CHEMBL1795208 (J Med Chem, 2011).

Experiments:
Format in all cases: functional, cell-based
SK-BR-3 = assay: Antiproliferative activity against human SKBR3 cells expressing HER2 after 72 hrs by MTS/PMS assay; conditions: SK-BR-3, 72 h
Method in brief: (§1)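 Cells kept in Advanced DMEM/F12 (1:1) with non-essential amino acids, 2 mM L-glutamine, penicillin, streptomycin and 10% FBS at 37 °C, 5% CO2. Seeded at 2000/well, attached overnight. Compound added in DMSO across a concentration range (1% DMSO final) for 72 h. Viable cells read by MTS/PMS and normalized to 1% DMSO controls (100%). IC50 taken from separate triplicate experiments.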

MCF7 = assay: Antiproliferative activity against human MCF7 cells expressing estrogen receptor after 72 hrs by MTS/PMS assay; conditions: MCF7, 72 h; method in brief: as §1
[1] = Antiproliferative activity against human androgen-dependent LNCaP-LN3 cells after 72 hrs by MTS/PMS assay; conditions: LNCaP-LN3, 72 h; method in brief: as §1
[2] = Antiproliferative activity against human androgen-independent PC3MM2 cells after 72 hrs by MTS/PMS assay; conditions: PC3MM2, 72 h; method in brief: as §1
B16-F10 = assay: Antiproliferative activity against mouse B16F10 cells after 72 hrs by MTS/PMS assay; conditions: B16-F10, 72 h; method in brief: as §1
SK-MEL-28 = assay: Antiproliferative activity against human SK-MEL-28 cells after 72 hrs by MTS/PMS assay; conditions: SK-MEL-28, 72 h; method in brief: as §1
[3] = Antiproliferative activity against human MDA1986 cells after 72 hrs by MTS/PMS assay; conditions: MDA1986, 72 h; method in brief: as §1
[4] = Antiproliferative activity against human JMAR cells after 72 hrs by MTS/PMS assay; method in brief: as §1

Row | SMILES | IC50 (SK-BR-3) [µM] | IC50 (MCF7) [µM] | IC50 [1] [µM] | IC50 [2] [µM] | IC50 (B16-F10) [µM] | IC50 (SK-MEL-28) [µM] | IC50 [3] [µM] | IC50 [4] [µM]
1 | COc1cccc(-c2cc(C(=O)Nc3cc4cc(OC)c(O)c(C)c4oc3=O)ccc2OC)c1 | 3.23 | 11.7 | 15.8 | 11.2 | 5.77 | 12.4 | 6.7 | 24.6
2 | COc1cccc(-c2cc(C(=O)Nc3cc4cc(OC)c(OC5CCNCC5)c(C)c4oc3=O)ccc2OC)c1 | 1.2 | 2.82 | 5.27 | 4.02 | 1.84 | 5.75 | 14.6 | 10.9
3 | COc1cccc(-c2cc(C(=O)Nc3cc4cc(OC)c(OC5CNC[C@@H](O)[C@H]5O)c(C)c4oc3=O)ccc2OC)c1 (some centres not stated) | 3.65 | 3.34 | 9.45 | 6.84 | 5.04 | 13.8 | 13.8 | 11.5
4 | COc1cccc(-c2cc(C(=O)Nc3cc4ccc(OC5CNC[C@@H](O)[C@H]5O)c(C)c4oc3=O)ccc2OC)c1 (some centres not stated) | 2.91 | 2.07 | 4.9 | 6.33 | 2.8 | 6.14 | 5.6 | 5.89
5 | COc1cccc(-c2cc(C(=O)Nc3cc4ccc(OC5CC(C)(C)C[C@@H](O)[C@H]5O)c(C)c4oc3=O)ccc2OC)c1 (some centres not stated) | > 100 | > 100 | 1.24 | 2.49 | 15.9 | 3.47 | 18.8 | 8.5
6 | COc1cccc(-c2cc(C(=O)Nc3cc4ccc(OC5CCCN(C)C5)c(C)c4oc3=O)ccc2OC)c1 (configuration not stated) | 2.06 | 5.04 | 1.22 | 4.23 | 2.6 | 6.14 | 4.5 | 12.6
7 | COc1cccc(-c2cc(C(=O)Nc3cc4ccc(OC5CCCN(C)C5)c(OC)c4oc3=O)ccc2OC)c1 (configuration not stated) | 1.4 | 1.38 | 1.78 | 2.16 | 1.51 | 7.14 | 11.4 | 7.5
8 | COc1cccc(-c2cc(C(=O)Nc3cc4ccc(O[C@H]5OCC[C@@H](O)[C@H]5O)c(C)c4oc3=O)ccc2OC)c1 | 6.71 | 42.6 | 1.2 | 12.9 | 8.56 | 15.8 | 3.7 | 6.14
9 | COc1cccc(-c2cc(C(=O)Nc3cc4cc(OC)c(OC5CCCNC5)c(C)c4oc3=O)ccc2OC)c1 (configuration not stated) | 2.27 | 2.9 | 3.66 | 2.59 | 1.84 | 7.19 | 6.4 | 5.7
10 | COc1cccc(-c2cc(C(=O)Nc3cc4ccc(O[C@H]5C[C@H](O)CO5)c(C)c4oc3=O)ccc2OC)c1 | 35.2 | > 100 | 3.72 | 10.1 | 12.7 | 21.4 | 6.9 | 24.1
11 | COc1cccc(-c2cc(C(=O)Nc3cc4ccc(OC5CNC[C@@H](O)[C@H]5O)c(OC)c4oc3=O)ccc2OC)c1 (some centres not stated) | 8.98 | 10.2 | 12.2 | 14.4 | 11.8 | 11.4 | 21.7 | 11.6
12 | COc1cccc(-c2cc(C(=O)Nc3cc4ccc(OC5CCCN(C(C)=O)C5)c(C)c4oc3=O)ccc2OC)c1 (configuration not stated) | > 50 | > 50 | 1.23 | 3.42 | 12.4 | 20.9 | 22.4 | 15.1
13 | COc1cccc(-c2cc(C(=O)Nc3cc4ccc(OC5C=CCN(C)C5)c(C)c4oc3=O)ccc2OC)c1 (configuration not stated) | 2.92 | 5.29 | 1.22 | 1.73 | 6.4 | 10.8 | 7.7 | 11.4
14 | COc1cccc(-c2cc(C(=O)Nc3cc4ccc(OCCN(C)C)c(C)c4oc3=O)ccc2OC)c1 | 1.02 | 1.46 | 6.65 | 4.17 | 15.7 | 14.7 | 17.5 | 18.4
